Laboratory results from ChEMBL document CHEMBL3992529, “Total Syntheses and Biological Activities of Vinylamycin Analogues” (J Med Chem, 2017).
Converted amounts (≈) assume the structure as drawn. Structures can show the parent of a compound that is named as a salt. The source made the active and inactive calls. No cut-off for these calls is given here.

What was measured:
K562 [1] = assay: Cytotoxicity against human K562 cells measured after 72 hrs by MTT assay; format: functional, cell-based; conditions: K562, 72 h
K562 [2] = assay: Potency index, ratio of vinylamycin IC50 to compound IC50 for human K562 cells; format: functional
[3] = Stability of the compound at -20 degreeC incubated for one month; format: physicochemical; conditions: 730.5 h
MCF7 [4] = assay: Cytotoxicity against human MCF7 cells incubated for 72 hrs under normoxic condition by MTT assay; format: functional, cell-based; conditions: MCF7, 72 h
In short: (§1)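 MCF-7 cells seeded at 2 × 10^4 cells/100 µL in duplicate and preincubated 24 h. Serial dilutions added, then 72 h at 20% O2 (normoxia) or 1% O2 (hypoxia, modular chamber). Viability by MTT under normoxia. Values are mean ± SD of three independent experiments.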

MCF7 [5] = assay: Cytotoxicity against human MCF7 cells incubated for 72 hrs under hypoxic condition by MTT assay; format: functional, cell-based; conditions: MCF7, 72 h; in short: as §1
MCF7 [6] = assay: Selectivity index, ratio of IC50 for human MCF7 cells under hypoxic condition to IC50 for human MCF7 cells under normoxic condition; format: functional
In short: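 Index computed as IC50(hypoxia)/IC50(normoxia) in MCF-7 cells, each from a 72 h MTT assay at 1% or 20% O2.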

Staphylococcus aureus = assay: Antibacterial activity against Staphylococcus aureus measured after 24 hrs by turbidimetric based microdilution method; format: functional
In short: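 S. aureus grown 18 h at 37 °C in MH broth, diluted 50-fold and regrown to OD600 0.8–1.0, then diluted ten-fold serially to about 1 × 10^4 CFU/mL. Compounds two-fold serially diluted, 64 to 0.0625 µg/mL. MIC read by visual turbidity after 24 h at 37 °C.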

[7] = Half life in Sprague-Dawley rat plasma at 1 mg/ml by HPLC analysis; format: ADME, cell-free
In short: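 SD rat plasma diluted to 50% in water, prewarmed to 37 °C. 40 µL of a 1 mg/mL ACN stock added per 1 mL plasma. Samples taken at 0–1440 min, proteins precipitated with ACN containing internal standard, centrifuged. Supernatant quantified by C18 HPLC using the internal standard method.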

[8] = Stability of the compound at -20 degreeC incubated for 3 days; format: physicochemical; conditions: 72 h
K562 [9] = assay: Induction of apoptosis in human K562 cells at 5 to 15 uM measured after 24 to 48 hrs by Annexin V-FITC/propidium iodide staining based flow cytometry; format: functional, cell-based
In short: (§2)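 K562 cells seeded at 1 × 10^5 per well and treated 24 h and 48 h. Cells washed in PBS, resuspended in binding buffer, stained in the dark with annexin V-FITC and PI for 15 min, then analysed by flow cytometry within 1 h. Values are mean ± SD of three independent experiments.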

[10] = Toxicity in wild-type zebrafish AB assessed as mortality at 0.8 ug/ml; set-up: species or system Danio rerio; conditions: in vivo
In short: (§3)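 Wild-type AB zebrafish were randomly allocated to wells, 30 fish per well, and exposed to the test agent at a range of concentrations.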

[11] = Toxicity in wild-type zebrafish AB assessed as mortality at 4 ug/ml; set-up: species or system Danio rerio; conditions: in vivo; in short: as §3
[12] = Toxicity in wild-type zebrafish AB assessed as mortality at 20 ug/ml; set-up: species or system Danio rerio; conditions: in vivo; in short: as §3
[13] = Toxicity in wild-type zebrafish AB assessed as mortality at 50 ug/ml; set-up: species or system Danio rerio; conditions: in vivo; in short: as §3
[14] = (§4) Toxicity in wild-type zebrafish AB assessed as mortality at 100 ug/ml; set-up: species or system Danio rerio; conditions: AB wild-type, in vivo; in short: as §3
K562 [15] = assay: Cytotoxicity against CM-Dil-labeled human K562 cells xenografted in wild-type zebrafish AB assessed as cell growth inhibition at 50 ug/ml measured after 2 days by fluorescence microscopic method relative to control; format: functional
In short: (§5)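 Wild-type AB zebrafish at 2 dpf yolk-injected with about 200 CM-DiI-labelled K562 cells, held at 35 °C to 3 dpf. Single waterborne dose in 0.1% DMSO aqueous solution, 30 fish per well. Then 2 days at 35 °C. 10 fish imaged by fluorescence microscopy and tumour-cell fluorescence intensity compared with vehicle control.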

K562 [16] = assay: Induction of apoptosis in human K562 cells at 0.5 to 2 uM measured after 24 to 48 hrs by Annexin V-FITC/propidium iodide staining based flow cytometry; format: functional, cell-based; in short: as §2
Danio rerio = species on record: Danio rerio; assay: as §4; conditions: in vivo; in short: as §3
K562 [17] = assay: Cytotoxicity against CM-Dil-labeled human K562 cells xenografted in wild-type zebrafish AB assessed as cell growth inhibition at 5.6 ug/ml measured after 2 days by fluorescence microscopic method relative to control; format: functional; in short: as §5
K562 [18] = assay: Cytotoxicity against CM-Dil-labeled human K562 cells xenografted in wild-type zebrafish AB assessed as cell growth inhibition at 16.7 ug/ml measured after 2 days by fluorescence microscopic method relative to control; format: functional; in short: as §5

Row | SMILES | IC50 (K562 [1]) | Stability [3] | IC50 (MCF7 [4]) | IC50 (MCF7 [5]) | Ratio IC50 (MCF7 [6]) | also measured
1 | C=C1/C=C/C(=O)N[C@@H](C)C(=O)N[C@H](C(C)C)C(=O)O[C@H]([C@H](C)CCCCCC)[C@@H](CCO[Si](c2ccccc2)(c2ccccc2)C(C)(C)C)C(=O)N1 | 1.78 µM | Stable | 2.98 µM | 2.69 µM | 0.9 | Ratio IC50 (K562 [2]): 3
2 | CCCCCC[C@@H](C)[C@@H]1OC(=O)[C@H](C(C)C)NC(=O)[C@@H](C)NC(=O)/C=C/[C@H](CO)NC(=O)[C@H]1CCOCc1ccc(OC)cc1 | 21.4 µM | Stable |  |  |  | 
3 | C=C1/C=C/C(=O)N[C@@H](C)C(=O)N[C@H](C(C)C)C(=O)O[C@H]([C@@H](C)CCCCCC)[C@@H](CCO[Si](c2ccccc2)(c2ccccc2)C(C)(C)C)C(=O)N1 | 1.27 µM | Stable | 5.11 µM | 7.02 µM | 1.37 | Ratio IC50 (K562 [2]): 4
4 | C=C1/C=C/C(=O)NCC(=O)N[C@@H](C(C)C)C(=O)O[C@@H]([C@H](C)CCCCCC)[C@H](CCO[Si](c2ccccc2)(c2ccccc2)C(C)(C)C)C(=O)N1 | 2.31 µM | Stable | 3.49 µM | 4.69 µM | 1.34 | Ratio IC50 (K562 [2]): 2
5 | C=C1/C=C/C(=O)N[C@@H](C)C(=O)N[C@H](C(C)C)C(=O)O[C@@H]([C@H](C)CCCCCC)[C@H](CCOCc2ccc(OC)cc2)C(=O)N1 | 4.6 µM | Stable | 10.1 µM | 7.98 µM | 0.79 | 
6 | C=C1/C=C/C(=O)N(C)CC(=O)N[C@@H]([C@H](O)C(N)=O)C(=O)O[C@@H]([C@H](C)CCCCCCCCCCCC(C)C)[C@H](C)C(=O)N1 |  |  | 0.3 µM | 0.08 µM | 0.27 | 
7 | C=C1/C=C/C(=O)N[C@@H](C)C(=O)N[C@H](C(C)C)C(=O)O[C@H]([C@@H](C)CCCCCC)[C@@H](CCO)C(=O)N1 | 4.86 µM |  | 12.3 µM | 9.17 µM | 0.74 | MIC (Staphylococcus aureus): 8 µg/mL (≈ 16.2 µM); half-life at 1 mg/ml [7]: 0.54 h; Stability [8]: Unstable
8 | C#CCCCCCCCCC(=O)OCC[C@@H]1C(=O)NC(=C)/C=C/C(=O)N[C@H](C)C(=O)N[C@@H](C(C)C)C(=O)O[C@H]1[C@H](C)CCCCCC | 4.41 µM | Stable |  |  |  | MIC (Staphylococcus aureus): > 64 µg/mL; Activity (K562 [9]): Active
9 | C=C1/C=C/C(=O)N(C)CC(=O)N[C@@H](C(C)C)C(=O)O[C@@H]([C@H](C)CCCCCC)[C@H](CCO[Si](c2ccccc2)(c2ccccc2)C(C)(C)C)C(=O)N1 | 0.4 µM | Stable |  |  |  | MIC (Staphylococcus aureus): > 64 µg/mL; half-life at 1 mg/ml [7]: 20.1 h
10 | C=C1/C=C/C(=O)N[C@@H](C)C(=O)N[C@H](C(C)C)C(=O)O[C@@H]([C@H](C)CCCCCC)[C@H](CCO[Si](c2ccccc2)(c2ccccc2)C(C)(C)C)C(=O)N1 | 0.88 µM | Stable | 3.75 µM | 2.93 µM | 0.78 | 
11 | C=C1/C=C/C(=O)N[C@H](C)C(=O)N[C@@H](C(C)C)C(=O)O[C@@H]([C@H](C)CCCCCC)[C@H](CCOC(=O)CP(=O)(OCC)OCC)C(=O)N1 | 7.9 µM | Stable |  |  |  | 
12 | C=C1/C=C/C(=O)N[C@@H](C)C(=O)N[C@H](C(C)C)C(=O)OC([C@@H](C)CCC)[C@@H](CCOCc2ccc(OC)cc2)C(=O)N1 (single isomer, unassigned) | 13.7 µM | Stable |  |  |  | 
13 | C=C1/C=C/C(=O)N[C@H](C)C(=O)N[C@@H](C(C)C)C(=O)O[C@@H]([C@H](C)CCCCCC)[C@H](CCOC(=O)[C@H](Cc2ccccc2)NC(=O)OC(C)(C)C)C(=O)N1 | 5.95 µM | Stable |  |  |  | 
14 | C#CCCCC(=O)OCC[C@@H]1C(=O)NC(=C)/C=C/C(=O)N[C@H](C)C(=O)N[C@@H](C(C)C)C(=O)O[C@H]1[C@H](C)CCCCCC | 8 µM | Stable |  |  |  | 
15 | C=C1/C=C/C(=O)N(C)CC(=O)N[C@@H]([C@H](O)C(=O)OC)C(=O)O[C@@H]([C@H](C)CCCCCCCCCCCC(C)C)[C@H](C)C(=O)N1 |  |  | 0.32 µM | 0.12 µM | 0.38 | 
16 | C=C1/C=C/C(=O)N[C@H](C)C(=O)N[C@@H](C(C)C)C(=O)O[C@@H]([C@H](C)CCCCCC)[C@H](CCOC(=O)CCCCCCCCCCCCCCCCC)C(=O)N1 | > 50 µM | Stable |  |  |  | 
17 | Cc1ccc(NC(=O)c2ccc(CN3CCN(C)CC3)cc2)cc1Nc1nccc(-c2cccnc2)n1 [IMATINIB] |  |  |  |  |  | mortality at 0.8 ug/ml [10]: 0%; mortality at 4 ug/ml [11]: 0%; mortality at 20 ug/ml [12]: 0%; mortality at 50 ug/ml [13]: 0%; mortality at 100 ug/ml [14]: 100%; growth inhibition (GI) (K562 [15]): 71%
18 | C=C1/C=C/C(=O)N[C@H](C)C(=O)N[C@@H](C(C)C)C(=O)O[C@@H]([C@H](C)CCCCCC)[C@H](CCOCc2ccc(OC)cc2)C(=O)N1 | 2.49 µM | Stable |  |  |  | 
19 | C=C1/C=C/C(=O)N[C@H](C)C(=O)N[C@@H](C(C)C)C(=O)O[C@@H]([C@H](C)CCCCCC)[C@H](CCOC(=O)OC(C)(C)C)C(=O)N1 | 5.43 µM | Stable |  |  |  | 
20 | C=C1/C=C/C(=O)N[C@H](C)C(=O)N[C@@H](C(C)C)C(=O)O[C@@H]([C@H](C)CCCCCC)[C@H](CCOC(=O)C23CC4CC(CC(C4)C2)C3)C(=O)N1 | 7.72 µM | Stable |  |  |  | 
21 | Nc1ccn([C@@H]2O[C@H](CO)[C@@H](O)C2(F)F)c(=O)n1 [GEMCITABINE] |  |  | 0.57 µM | 8.9 µM | 15.6 | 
22 | CCCCCC[C@@H](C)[C@@H]1OC(=O)[C@H](C(C)C)NC(=O)[C@@H](C)NC(=O)/C=C/[C@H](CO)NC(=O)[C@H]1CCOCc1ccccc1 | 33.6 µM | Stable |  |  |  | 
23 | C=C1/C=C/C(=O)N[C@H](C)C(=O)N[C@@H](C(C)C)C(=O)O[C@@H]([C@H](C)CCCCCC)[C@H](CCO[Si](c2ccccc2)(c2ccccc2)C(C)(C)C)C(=O)N1 | 0.64 µM | Stable | 6.26 µM | 6.81 µM | 1.09 | MIC (Staphylococcus aureus): > 64 µg/mL; half-life at 1 mg/ml [7]: 14.3 h; Activity (K562 [16]): Active; mortality at 0.8 ug/ml [10]: 0%; mortality at 4 ug/ml [11]: 0%; mortality at 20 ug/ml [12]: 0%; mortality at 50 ug/ml [13]: 0%; mortality (Danio rerio): Nd(Insoluble); growth inhibition (GI) (K562 [17]): 66%; growth inhibition (GI) (K562 [18]): 70%; growth inhibition (GI) (K562 [15]): 75%
24 | C=C1/C=C/C(=O)N[C@H](C)C(=O)N[C@@H](C(C)C)C(=O)O[C@@H]([C@H](C)CCCCCC)[C@H](CCOC(=O)CC(c2ccccc2)(c2ccccc2)c2ccccc2)C(=O)N1 | 3.79 µM | Stable |  |  |  | 
25 | O=C(O)c1cn(C2CC2)c2cc(N3CCNCC3)c(F)cc2c1=O [CIPROFLOXACIN] |  |  |  |  |  | MIC (Staphylococcus aureus): 0.5 µg/mL (≈ 1.51 µM)
26 | Cc1ccc(NC(=O)c2ccc(CN3CCN(C)CC3)cc2)cc1Nc1nccc(-c2cccnc2)n1 [IMATINIB MESYLATE] | 0.31 µM |  |  |  |  | 
27 | C=C1/C=C/C(=O)NC(C)C(=O)NC(C(C)C)C(=O)O[C@@H]([C@H](C)CCCCCC)[C@H](CCOCc2ccccc2)C(=O)N1 (single isomer, unassigned) | 3.06 µM | Stable |  |  |  | 
28 | C=C1/C=C/C(=O)N[C@@H](C)C(=O)N[C@H](C(C)C)C(=O)O[C@H]([C@@H](C)CCC)[C@@H](CCO)C(=O)N1 | > 50 µM |  | > 20 µM | > 20 µM |  | 
29 | C#CCCCCCCCCC(=O)OCC[C@@H]1C(=O)N[C@@H](CO)/C=C/C(=O)N[C@H](C)C(=O)N[C@@H](C(C)C)C(=O)O[C@H]1[C@H](C)CCCCCC | 17.9 µM | Stable |  |  |  | 
